{"source": "ChEMBL document CHEMBL1629663", "about": "“Postantibiotic effects of telavancin against 16 gram-positive organisms” (Antimicrob Agents Chemother, 2009)", "format_in_all_cases": "functional", "key": {"Enterococcus faecalis [1]": {"tested_on": "Enterococcus faecalis", "test": "Antimicrobial activity against Enterococcus faecalis HMC 571 assessed as time required to induce sub-MIC effect at 0.3 times MIC exposed for 2 hrs by plate counting method", "how_it_was_run": "(§1)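 Unexposed Mueller-Hinton broth cultures (about 5 × 10^6 CFU/ml, 35°C) were handled as in the PA-SME set but without the 10× MIC pre-exposure. They were diluted 1:1,000, then given telavancin at final 0.2, 0.3 or 0.4× MIC, with a drug-free control. Viable counts were taken every 2 h until McFarland no. 1 turbidity. Effect duration comes from log10 CFU/ml-time plots; two separate experiments with new inocula.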"}, "Staphylococcus aureus [2]": {"tested_on": "Staphylococcus aureus", "test": "Antimicrobial activity against vancomycin-intermediate-, methicillin-resistant Staphylococcus aureus 555 assessed as time required to induce post antibiotic sub-MIC effect at 0.3 times MIC […] by plate counting method", "how_it_was_run": "(§2)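 PAE was first induced with 10× MIC for 1 h at 35°C (inoculum about 5 × 10^6 CFU/ml, Mueller-Hinton broth) and ended by 1:1,000 dilution. Cultures were then split and given 0.2, 0.3 or 0.4× MIC, with one tube left without drug. Viable counts were taken before exposure, after dilution, then every 2 h until McFarland no. 1 turbidity. Two separate experiments, each with a new inoculum.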"}, "Streptococcus agalactiae": {"tested_on": "Streptococcus agalactiae", "test": "Antimicrobial activity against Streptococcus agalactiae HMC 5 assessed as time required to induce post antibiotic sub-MIC effect at 0.4 times MIC […] by plate counting method", "how_it_was_run": "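Mueller-Hinton broth cultures of about 5 × 10^6 CFU/ml were pre-exposed to telavancin at 10× MIC for 1 h at 35°C, then diluted 1:1,000. Telavancin was re-added to final 0.2, 0.3 or 0.4× MIC, alongside a drug-free tube. Viable counts were taken before exposure, after dilution, then every 2 h until McFarland no. 1 turbidity. Duration comes from log10 CFU/ml-versus-time plots; two separate experiments with fresh inocula.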"}, "Staphylococcus aureus [3]": {"tested_on": "Staphylococcus aureus", "test": "Antimicrobial activity against vancomycin-susceptible-, methicillin-resistant Staphylococcus aureus 1130 assessed as time required to induce sub-MIC effect at 0.2 times MIC exposed for 2 hrs by plate counting method", "how_it_was_run": "(§3)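 Sub-MIC effect: cultures not preexposed to drug were diluted and handled as in the PA-SME procedure in Mueller-Hinton broth with final 0.2, 0.3 or 0.4× MIC, plus a drug-free control. Viable plate counts were taken every 2 h until McFarland 1 turbidity. Duration was derived from growth curves. Two experiments were run, each with a new inoculum.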"}, "Staphylococcus aureus [4]": {"tested_on": "Staphylococcus aureus", "test": "Antimicrobial activity against vancomycin-susceptible-, methicillin-resistant Staphylococcus aureus 1130 assessed as time required to induce post antibiotic sub-MIC effect at 0.3 times MIC […] by plate counting method", "how_it_was_run": "(§4)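 After 1 h preexposure to 10× MIC at 35°C and 1:1,000 dilution, cultures were split, and drug was re-added to final 0.2, 0.3 or 0.4× MIC, with a drug-free tube. Viable counts were taken every 2 h until McFarland 1 turbidity. Duration was derived from log10 CFU/ml versus time curves. Two experiments were run, each with a new inoculum.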"}, "Enterococcus faecium": {"tested_on": "Enterococcus faecium", "test": "Antimicrobial activity against Enterococcus faecium HMC 588 assessed as post-antibiotic effect at 10 times MIC pre-exposed to Telavancin for 1 hr by plate counting method", "how_it_was_run": "(§5)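 Organisms were suspended in Mueller-Hinton broth from overnight blood agar colonies at about 5 × 10^6 CFU/ml. Cultures were exposed to telavancin at 10× MIC for 1 h at 35°C in a shaking water bath, then diluted 1:1,000 to remove the drug, with an untreated growth control. Viable counts were taken before exposure, at 0 h, then every 2 h until McFarland no. 1 turbidity. PAE = T − C, the time to a 1 log10 rise. Two experiments.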"}, "Streptococcus pyogenes": {"tested_on": "Streptococcus pyogenes", "test": "Antimicrobial activity against Streptococcus pyogenes HMC 414 by microdilution method"}, "Staphylococcus aureus [5]": {"tested_on": "Staphylococcus aureus", "test": "Antimicrobial activity against vancomycin-susceptible-, methicillin-resistant Staphylococcus aureus 1130 assessed as post-antibiotic effect at 10 times MIC pre-exposed to Telavancin for 1 hr by plate counting method", "how_it_was_run": "(§6)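 Direct colony suspensions (~5 × 10^6 CFU/ml) were exposed to 10× MIC for 1 h at 35°C with shaking in Mueller-Hinton broth, then diluted 1:1,000 to remove drug. Viable plate counts were taken before exposure, at 0 h, then every 2 h until turbidity reached McFarland 1. PAE = T − C, the time for counts to rise 1 log10 versus the unexposed control. Two separate experiments were run.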"}, "Staphylococcus aureus [6]": {"tested_on": "Staphylococcus aureus", "test": "Antimicrobial activity against vancomycin-susceptible-, methicillin-resistant Staphylococcus aureus 1306 assessed as post-antibiotic effect at 10 times MIC pre-exposed to Telavancin for 1 hr by plate counting method", "how_it_was_run": "as §6"}, "Enterococcus faecalis [7]": {"tested_on": "Enterococcus faecalis", "test": "Antimicrobial activity against Enterococcus faecalis HMC 571 assessed as post-antibiotic effect at 10 times MIC pre-exposed to Telavancin for 1 hr by plate counting method", "how_it_was_run": "as §5"}, "Staphylococcus aureus [8]": {"tested_on": "Staphylococcus aureus", "test": "Antimicrobial activity against vancomycin-intermediate-, methicillin-resistant Staphylococcus aureus 1287 assessed as time required to induce sub-MIC effect at 0.2 times MIC […] by plate counting method", "how_it_was_run": "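SME, viable plate count method: no prior drug exposure. About 5 × 10^6 CFU/ml in Mueller-Hinton broth at 35°C received 0.2, 0.3 or 0.4× MIC, alongside a drug-free tube. Counts were taken at the start, then every 2 h until McFarland no. 1 turbidity, as log10 CFU/ml against time. Two separate experiments, each with a new inoculum.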"}, "Staphylococcus aureus [9]": {"tested_on": "Staphylococcus aureus", "test": "Antimicrobial activity against vancomycin-susceptible-, methicillin-resistant Staphylococcus aureus ATCC 33591 by microdilution method"}, "Staphylococcus aureus [10]": {"tested_on": "Staphylococcus aureus", "test": "Antimicrobial activity against vancomycin-susceptible-, methicillin-resistant Staphylococcus aureus 1306 assessed as time required to induce sub-MIC effect at 0.2 times MIC exposed for 2 hrs by plate counting method", "how_it_was_run": "as §3"}, "Enterococcus faecalis [11]": {"tested_on": "Enterococcus faecalis", "test": "Antimicrobial activity against Enterococcus faecalis HMC 571 assessed as time required to induce sub-MIC effect at 0.4 times MIC exposed for 2 hrs by plate counting method", "how_it_was_run": "as §1"}, "Staphylococcus aureus [12]": {"tested_on": "Staphylococcus aureus", "test": "Antimicrobial activity against vancomycin-intermediate-, methicillin-resistant Staphylococcus aureus 770 assessed as time required to induce sub-MIC effect at 0.4 times MIC exposed for 2 hrs by plate counting method", "how_it_was_run": "as §3"}, "Staphylococcus aureus [13]": {"tested_on": "Staphylococcus aureus", "test": "Antimicrobial activity against vancomycin-susceptible-, methicillin-resistant Staphylococcus aureus 1306 assessed as time required to induce post antibiotic sub-MIC effect at 0.3 times MIC […] by plate counting method", "how_it_was_run": "as §4"}, "Staphylococcus aureus [14]": {"tested_on": "Staphylococcus aureus", "test": "Antimicrobial activity against vancomycin-intermediate-, methicillin-resistant Staphylococcus aureus 555 assessed as time required to induce post antibiotic sub-MIC effect at 0.4 times MIC […] by plate counting method", "how_it_was_run": "as §2"}, "Staphylococcus aureus [15]": {"tested_on": "Staphylococcus aureus", "test": "Antimicrobial activity against vancomycin-susceptible-, methicillin-resistant Staphylococcus aureus ATCC 33591 assessed as time required to induce sub-MIC effect at 0.4 times MIC exposed for 2 hrs by plate counting method", "how_it_was_run": "as §3"}, "Staphylococcus aureus [16]": {"tested_on": "Staphylococcus aureus", "test": "Antimicrobial activity against heterogenous vancomycin-intermediate-, methicillin-resistant Staphylococcus aureus 618 assessed as time required to induce post antibiotic sub-MIC effect at 0.2 times MIC pre-exposed to Telavancin […] by plate counting method", "how_it_was_run": "as §2"}, "Staphylococcus aureus [17]": {"tested_on": "Staphylococcus aureus", "test": "Antimicrobial activity against vancomycin-susceptible-, methicillin-resistant Staphylococcus aureus ATCC 33591 assessed as post-antibiotic effect at 10 times MIC pre-exposed to Telavancin for 1 hr by plate counting method", "how_it_was_run": "as §6"}}}
{"smiles": "CCCCCCCCCCNCCN[C@@]1(C)C[C@H](O[C@H]2[C@H](Oc3c4cc5cc3Oc3ccc(cc3Cl)[C@@H](O)[C@@H](NC(=O)[C@@H](CC(C)C)NC)C(=O)N[C@@H](CC(N)=O)C(=O)N[C@H]5C(=O)N[C@H]3C(=O)N[C@H](C(=O)N[C@H](C(=O)O)c5cc(O)c(CNCP(=O)(O)O)c(O)c5-c5cc3ccc5O)[C@H](O)c3ccc(c(Cl)c3)O4)O[C@H](CO)[C@@H](O)[C@@H]2O)O[C@@H](C)[C@H]1O", "note": "[TELAVANCIN]", "values": [{"measurement": "PAE", "setting": "Enterococcus faecalis [1]", "result": 2.6, "unit": "h"}, {"measurement": "PAE", "setting": "Staphylococcus aureus [2]", "result": 10.3, "unit": "h"}, {"measurement": "PAE", "setting": "Streptococcus agalactiae", "result": "> 10.7", "unit": "h"}, {"measurement": "PAE", "setting": "Staphylococcus aureus [3]", "result": 0, "unit": "h"}, {"measurement": "PAE", "setting": "Staphylococcus aureus [4]", "result": 10, "unit": "h"}, {"measurement": "PAE", "setting": "Enterococcus faecium", "result": 1.2, "unit": "h"}, {"measurement": "MIC", "setting": "Streptococcus pyogenes", "result": 0.06, "unit": "µg/mL"}, {"measurement": "PAE", "setting": "Staphylococcus aureus [5]", "result": 1.4, "unit": "h"}, {"measurement": "PAE", "setting": "Staphylococcus aureus [6]", "result": 1.8, "unit": "h"}, {"measurement": "PAE", "setting": "Enterococcus faecalis [7]", "result": 1.5, "unit": "h"}, {"measurement": "PAE", "setting": "Staphylococcus aureus [8]", "result": 0, "unit": "h"}, {"measurement": "MIC", "setting": "Staphylococcus aureus [9]", "result": 0.25, "unit": "µg/mL"}, {"measurement": "PAE", "setting": "Staphylococcus aureus [10]", "result": 0.7, "unit": "h"}, {"measurement": "PAE", "setting": "Enterococcus faecalis [11]", "result": 9.6, "unit": "h"}, {"measurement": "PAE", "setting": "Staphylococcus aureus [12]", "result": 0.8, "unit": "h"}, {"measurement": "PAE", "setting": "Staphylococcus aureus [13]", "result": 5.4, "unit": "h"}, {"measurement": "PAE", "setting": "Staphylococcus aureus [14]", "result": "> 10.3", "unit": "h"}, {"measurement": "PAE", "setting": "Staphylococcus aureus [15]", "result": 2.3, "unit": "h"}, {"measurement": "PAE", "setting": "Staphylococcus aureus [16]", "result": 5.7, "unit": "h"}, {"measurement": "PAE", "setting": "Staphylococcus aureus [17]", "result": 1.5, "unit": "h"}]}
